Data reported in ChEMBL document CHEMBL3414476, “Novel multitarget-directed ligands (MTDLs) with acetylcholinesterase (AChE) inhibitory and serotonergic subtype 4 receptor (5-HT4R) agonist activities as potential agents against Alzheimer's disease: the design of donecopride” (J Med Chem, 2015).
Calls of active or inactive are those of the source. No cut-off for these calls is given here.

How the values were obtained:
Cholinesterase = Cholinesterase (Equus caballus, UniProt P81908); assay: Inhibition of equine serum BuChE pre-incubated for 5 mins before butyrylthiocholine iodide substrate by Ellman' method
Summary of the method: (§1)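 Ellman assay in 96-well format: 0.3 mM DTNB in phosphate buffer pH 7.4, compound in DMSO, and enzyme (human erythrocyte AChE or equine serum BuChE, 0.05 U final) preincubated 5 min at 25 °C. Started with 10 mM acetyl- or butyrylthiocholine iodide; A412 followed every minute for 10 min, substrate-free blank.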

Mus musculus [1] = assay: Toxicity in NMRI mouse assessed as induction of hyperactivity at 2 mg/kg, ip; format: organism-based; design: dose 2 mg/kg, route intraperitoneal; conditions: in vivo
Summary of the method: (§2)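 Behavioural and neurological changes scored by standardized observation at 30 min, 3 h and 24 h against controls.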

Mus musculus [2] = assay: Toxicity in NMRI mouse assessed as induction of irritability at 2 mg/kg, ip; format: organism-based; design: dose 2 mg/kg, route intraperitoneal; conditions: in vivo; summary of the method: as §2
Mus musculus [3] = assay: Toxicity in NMRI mouse assessed as induction of exophtalmy at 2 mg/kg, ip; format: organism-based; design: dose 2 mg/kg, route intraperitoneal; conditions: in vivo; summary of the method: as §2
[4] = target: 5-hydroxytryptamine receptor 4 (Homo sapiens) (UniProt Q13639); assay: Displacement of [3H]GR113808 from human 5-HT4R at 1 uM by radioligand binding assay
Summary of the method: (§3)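 Recombinant human 5-HT4 membranes, 2.5 μg protein, incubated in duplicate with 0.2 nM [3H]GR113808 in 25 mM Tris pH 7.4 for 60 min at 25 °C, with or without drug at 10−6 or 10−8 M. Filtered on PEI-presoaked GF/C filters, washed with ice-cold buffer. Nonspecific binding with 30 μM serotonin. Read-out is % inhibition of binding.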

[5] = target: 5-hydroxytryptamine receptor 4 (Homo sapiens) (UniProt Q13639); assay: Agonist activity at HA-tagged 5-HT4R (unknown origin) expressed in COS7 cells assessed as cAMP accumulation by HTRF assay; format: functional, cell-based; design: concentration or dose not given beside the values; conditions: COS-7
[6] = target: 5-hydroxytryptamine receptor 4 (Homo sapiens) (UniProt Q13639); assay: Displacement of [3H]GR113808 from human 5-HT4R at 10 nM by radioligand binding assay; summary of the method: as §3
[7] = target: 5-hydroxytryptamine receptor 4 (Cavia porcellus, UniProt O70528); assay: Displacement of [3H]GR113808 from 5-HT4R in guinea pig brain membranes incubated for 30 mins by radioligand binding assay; format: cell membranes, Membrane
Mus musculus [8] = assay: Antiamnesic activity in NMRI mouse assessed as reversal of scopolamine-induced spontaneous alteration deficit at 0.1 mg/kg, ip co-administered with 0.3 mg/kg DPZ by Y maze test; format: functional, organism-based
Summary of the method: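 Scopolamine 0.5 mg/kg given SC 30 min before the Y-maze test. The reference combination was 0.1 mg/kg IP (30 min before) plus DPZ 0.3 mg/kg SC (20 min before), in 0.9% NaCl vehicle. Percent spontaneous alternation = actual/(total arm entries − 2) × 100. Mean ± SD, n = 10–12, univariate t test versus 50%.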

Acetylcholinesterase [9] = target: T1, Acetylcholinesterase (Homo sapiens, UniProt P22303); assay: Inhibition of human erythrocyte AChE pre-incubated for 5 mins before acetylthiocholine iodide substrate by Ellman' method
Acetylcholinesterase [10] = target: T1, Acetylcholinesterase; assay: Inhibition of human erythrocyte AChE at 10 uM pre-incubated for 5 mins before acetylthiocholine iodide substrate by Ellman' method; summary of the method: as §1
[11] = target: Cholinesterase (Equus caballus) (UniProt P81908); assay: Inhibition of equine serum BuChE at 10 uM pre-incubated for 5 mins before butyrylthiocholine iodide substrate by Ellman' method; summary of the method: as §1
Mus musculus [12] = assay: Antiamnesic activity in NMRI mouse assessed as reversal of scopolamine-induced spontaneous alteration deficit at 1 mg/kg, ip by Y maze test; format: functional, organism-based; design: dose 1 mg/kg
Mus musculus [13] = assay: Toxicity in NMRI mouse assessed as induction of ataxia at 10 mg/kg, ip; format: organism-based; design: dose 10 mg/kg, route intraperitoneal; conditions: in vivo
Summary of the method: (§4)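 Mice in groups of four received graded IP doses of […]. Behavioural and neurological changes (hypo- or hyperactivity, ataxia, tremors, convulsion, etc.) were scored by standardized observation at 30 min, 3 h and 24 h against controls.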

Mus musculus [14] = assay: Toxicity in NMRI mouse assessed as induction of sleep at 10 mg/kg, ip; format: organism-based; design: dose 10 mg/kg, route intraperitoneal; conditions: in vivo; summary of the method: as §4
Mus musculus [15] = assay: Toxicity in NMRI mouse assessed as induction of hypoactivity at 10 mg/kg, ip; format: organism-based; design: dose 10 mg/kg, route intraperitoneal; conditions: in vivo; summary of the method: as §4
Mus musculus [16] = assay: Toxicity in NMRI mouse assessed as effect on spontaneous locomotor activity at 10 mg/kg, ip dosed 30 mins before placing mouse in actimeter; format: organism-based; design: dose 10 mg/kg, route intraperitoneal; conditions: in vivo, 0.5 h
Summary of the method: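 Adult male NMRI mice were dosed IP 30 min before being placed individually in an infrared actimeter. Beam interruptions were counted over 30 min. Mean ± SD, n = 9–10, SNK test versus NaCl.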

Mus musculus [17] = assay: Antidepressant-like activity in NMRI mouse assessed as reduction in immobility time at 0.3 mg/kg, ip administered 30 mins before test; format: functional, organism-based; design: dose 0.3 mg/kg
Summary of the method: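 Male NMRI mice given drug in 0.9% NaCl IP 30 min before the test, not pretested. Each mouse swam 6 min in a 12 cm diameter cylinder, water 13 cm deep at 23−24 °C. Immobility was scored over the last 4 min. n = 10−12, SNK test versus NaCl.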

Mus musculus [18] = assay: Increase in sAPPalpha level in C57BL/6 mouse CSF at 1 mg/kg, ip measured after 90 mins by ELISA method; format: functional, organism-based; design: dose 1 mg/kg
Summary of the method: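 Wild-type C57BL/6 mice, 2 months old, n = 7/group. Single IP injection of vehicle (0.9% NaCl, 0.2% DMSO) or drug. After 90 min, CSF was taken from the cisterna magna under anesthesia, frozen at −80 °C and heated at 60 °C for 5 min. sAPPα measured by mouse/rat ELISA read at 620/450 nm. Unpaired t test.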

[19] = Toxicity in ip dosed NMRI mouse; format: organism-based; conditions: in vivo
Mus musculus [20] = assay: Antiamnesic activity in NMRI mouse assessed as reversal of scopolamine-induced spontaneous alteration deficit at 0.3 mg/kg, ip by Y maze test; format: functional, organism-based; design: dose 0.3 mg/kg
Summary of the method: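 Male NMRI mice, 3 months old, 35−40 g. Scopolamine 0.5 mg/kg SC 30 min before the Y-maze test; test drug in 0.9% NaCl IP 30 min before. Spontaneous alternation = actual/possible alternations (total arm entries minus two) × 100. n = 10−12. Compared with 50% by univariate t test.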

Mus musculus [21] = assay: Toxicity in NMRI mouse assessed as induction of passivity at 100 mg/kg, ip; format: organism-based; design: dose 100 mg/kg, route intraperitoneal; conditions: in vivo; summary of the method: as §4
Mus musculus [22] = assay: Toxicity in NMRI mouse assessed as induction of hypoactivity at 100 mg/kg, ip; format: organism-based; design: dose 100 mg/kg, route intraperitoneal; conditions: in vivo; summary of the method: as §4
Mus musculus [23] = assay: Toxicity in NMRI mouse assessed as toxic symptoms at 1 to 10 mg/kg, ip; format: organism-based; design: dose 1-10 mg/kg, route intraperitoneal; conditions: in vivo; summary of the method: as §4
[24] = target: 5-hydroxytryptamine receptor 4 (Homo sapiens) (UniProt Q13639); assay: Activity at 5-HT4R (unknown origin) expressed in COS7 cells assessed as increase in sAPPalpha release relative to 5-HT; format: cell-based; conditions: COS-7

Sequence of Cholinesterase (Equus caballus) (P81908 whole entry): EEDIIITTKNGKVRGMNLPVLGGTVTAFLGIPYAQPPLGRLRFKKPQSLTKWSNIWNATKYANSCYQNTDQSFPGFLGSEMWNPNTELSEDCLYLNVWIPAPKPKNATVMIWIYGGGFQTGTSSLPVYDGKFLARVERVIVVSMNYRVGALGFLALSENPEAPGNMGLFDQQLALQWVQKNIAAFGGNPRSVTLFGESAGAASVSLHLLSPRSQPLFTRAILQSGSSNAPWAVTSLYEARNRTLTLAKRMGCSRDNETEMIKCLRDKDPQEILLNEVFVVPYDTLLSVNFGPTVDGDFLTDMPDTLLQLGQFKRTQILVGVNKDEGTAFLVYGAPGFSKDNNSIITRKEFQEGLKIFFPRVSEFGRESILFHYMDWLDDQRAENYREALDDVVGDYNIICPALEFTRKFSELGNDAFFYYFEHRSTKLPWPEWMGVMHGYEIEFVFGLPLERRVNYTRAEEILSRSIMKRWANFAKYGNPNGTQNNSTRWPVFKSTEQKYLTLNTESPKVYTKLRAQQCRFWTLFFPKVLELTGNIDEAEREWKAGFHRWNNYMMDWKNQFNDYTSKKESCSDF
Sequence of Cholinesterase (P81908 whole entry): as above
T1 sequence (P22303 whole entry): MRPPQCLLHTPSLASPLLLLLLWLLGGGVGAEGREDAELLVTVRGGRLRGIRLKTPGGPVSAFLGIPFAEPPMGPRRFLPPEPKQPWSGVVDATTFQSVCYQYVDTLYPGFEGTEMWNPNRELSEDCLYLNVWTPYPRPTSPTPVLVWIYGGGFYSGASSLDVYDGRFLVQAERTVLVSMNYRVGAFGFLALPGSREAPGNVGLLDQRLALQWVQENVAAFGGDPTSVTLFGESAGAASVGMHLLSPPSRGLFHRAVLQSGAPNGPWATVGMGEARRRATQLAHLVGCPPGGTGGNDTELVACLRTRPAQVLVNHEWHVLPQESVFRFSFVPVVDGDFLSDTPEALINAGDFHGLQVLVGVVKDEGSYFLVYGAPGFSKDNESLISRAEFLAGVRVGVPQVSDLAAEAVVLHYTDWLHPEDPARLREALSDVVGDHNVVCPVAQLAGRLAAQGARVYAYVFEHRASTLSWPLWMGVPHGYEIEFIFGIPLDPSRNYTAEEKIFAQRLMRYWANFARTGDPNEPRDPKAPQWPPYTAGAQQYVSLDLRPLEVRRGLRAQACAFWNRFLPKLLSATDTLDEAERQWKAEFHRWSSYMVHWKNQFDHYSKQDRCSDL
Sequence of 5-hydroxytryptamine receptor 4 (O70528 whole entry): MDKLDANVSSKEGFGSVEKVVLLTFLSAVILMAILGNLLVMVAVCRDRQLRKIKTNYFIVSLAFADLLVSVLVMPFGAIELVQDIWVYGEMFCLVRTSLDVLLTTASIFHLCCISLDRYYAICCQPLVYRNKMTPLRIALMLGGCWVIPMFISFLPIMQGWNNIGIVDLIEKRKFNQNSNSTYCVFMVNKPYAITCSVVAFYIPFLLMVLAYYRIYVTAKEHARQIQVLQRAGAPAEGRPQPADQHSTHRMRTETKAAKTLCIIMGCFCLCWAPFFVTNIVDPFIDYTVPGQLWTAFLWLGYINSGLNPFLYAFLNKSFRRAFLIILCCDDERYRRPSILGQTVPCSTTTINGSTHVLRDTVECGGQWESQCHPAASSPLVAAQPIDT
Sequence of 5-hydroxytryptamine receptor 4 (Homo sapiens) (Q13639 whole entry): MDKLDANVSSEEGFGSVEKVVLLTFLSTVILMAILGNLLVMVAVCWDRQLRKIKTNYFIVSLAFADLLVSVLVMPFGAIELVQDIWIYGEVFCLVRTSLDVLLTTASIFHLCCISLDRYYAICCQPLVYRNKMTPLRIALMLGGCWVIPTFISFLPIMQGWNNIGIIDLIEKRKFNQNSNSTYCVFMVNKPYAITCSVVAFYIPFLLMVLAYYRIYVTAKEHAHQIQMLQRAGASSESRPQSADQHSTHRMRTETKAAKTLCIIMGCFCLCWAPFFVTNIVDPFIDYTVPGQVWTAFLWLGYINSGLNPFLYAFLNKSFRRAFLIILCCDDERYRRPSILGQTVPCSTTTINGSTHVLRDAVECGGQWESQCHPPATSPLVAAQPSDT

`COc1cc(N)c(Cl)cc1C(=O)CCC1CCN(CC2CC2)CC1` showed an IC50 (Cholinesterase) of 6600 nM.

For `CC(N)Cc1ccccc1` (stereo not given) [AMPHETAMINE], the Activity (Mus musculus [1]) was “Toxic”, the Activity (Mus musculus [2]) was “Toxic” and the Activity (Mus musculus [3]) was “Toxic”.

Compound `COc1cc(N)c(Cl)cc1C(=O)CCC1CCN(CCC2CCCCC2)CC1` has an IC50 (Cholinesterase) of 6340 nM.

`COc1cc(N)c(Cl)cc1C(=O)CCC1CCN(CC2CCCCCC2)CC1` showed an IC50 (Cholinesterase) of 4000 nM, an inhibition [4] of 99% and an Activity [5] of 58%. For the same compound, the inhibition [6] was 46%.

With `CCCCN1CCC(CCC(=O)c2cc(Cl)c(N)cc2OC)CC1` the Ki [7] was 9.3 nM, the Activity (Mus musculus [8]) was “Active” and the IC50 (Acetylcholinesterase [9]) was 403 nM.

For `COc1cc(N)c(Cl)cc1C(=O)CCC1CCN(CC2CCCCC2C)CC1` (stereo not given), the IC50 (Cholinesterase) was 4340 nM.

For `COc1cc(N)c(Cl)cc1C(=O)CCC1CCN(Cc2ccccc2)CC1`, the Ki [7] was 14.3 nM, the IC50 (Acetylcholinesterase [9]) was 8.5 nM and the IC50 (Cholinesterase) was 1830 nM. For the same compound, the inhibition [4] was 100%, the Activity [5] was 65% and the inhibition [6] was 41%.

`COc1cc(N)c(Cl)cc1C(=O)NCC1CCN(CC2CCCCC2)CC1` showed a Ki [7] of 2.25 nM and an inhibition (Acetylcholinesterase [10]) of 45%.

With `COc1cc(N)c(Cl)cc1C(O)CCC1CCN(CC2CCCCC2)CC1` (stereo not given) the Ki [7] was 122 nM, the IC50 (Acetylcholinesterase [9]) was 1030 nM and the IC50 (Cholinesterase) was 3640 nM.

`COc1cc(N)c(Cl)cc1C(=O)CCC1CCN(Cc2cccnc2)CC1` showed a Ki [7] of 20.4 nM, an IC50 (Acetylcholinesterase [9]) of 45 nM and an IC50 (Cholinesterase) of 9160 nM.

Compound `CO/N=C(\CCC1CCN(CC2CCCCC2)CC1)c1cc(Cl)c(N)cc1OC` has an IC50 (Cholinesterase) of 7420 nM and an inhibition (Acetylcholinesterase [10]) of 33%.

`COc1cc(N)c(Cl)cc1C(=O)CCC1CCN(CC2CCNCC2)CC1` showed an inhibition [11] of 26%, an inhibition [4] of 100% and an Activity [5] of 20%. The inhibition [6] was 69%.

For `COc1cc(N)c(Cl)cc1C(=O)OCC1CCN(CC2CCCCC2)CC1`, the IC50 (Cholinesterase) was 4100 nM.

For `COc1cc2c(cc1OC)C(=O)C(CC1CCN(Cc3ccccc3)CC1)C2` (stereo not given), the Activity (Mus musculus [12]) was “Active”.

With `COc1cc(N)c(Cl)cc1C(=O)CCC1CCN(CC2CCC2)CC1` the inhibition [11] was 47%.

In the case of `CN(C)CCCN1c2ccccc2Sc2ccc(Cl)cc21` [CHLORPROMAZINE], the Activity (Mus musculus [13]) is reported as “Toxic”, the Activity (Mus musculus [14]) is reported as “Toxic” and the Activity (Mus musculus [15]) is reported as “Toxic”.

`COc1cc(N)c(Cl)cc1C(=O)CCC1CCN(CC2CCCC2)CC1` gave an IC50 (Cholinesterase) of 6910 nM, an inhibition [4] of 100% and an Activity [5] of 48%. For the same compound, the inhibition [6] was 58%.

Work on `COc1cc(N)c(Cl)cc1C(=O)CCC1CCN(Cc2ccncc2)CC1` yielded a Ki [7] of 20.6 nM, an IC50 (Acetylcholinesterase [9]) of 121 nM and an inhibition [11] of 46%.

With `COc1cc(N)c(Cl)cc1C(=O)CCC1CCN(CC2CCCCC2)CC1` the Activity (Mus musculus [16]) was “Non-toxic”, the Activity (Mus musculus [17]) was “Active” and the Activity (Mus musculus [18]) was “Active”. The IC50 (Cholinesterase) was 3530 nM, the LD50 [19] was 75 mg/kg and the Activity (Mus musculus [20]) was “Active”. The Activity (Mus musculus [21]) was “Toxic”, the Activity (Mus musculus [22]) was “Toxic” and the Activity (Mus musculus [23]) was “Non-toxic”. For the same compound, the inhibition [4] was 100%, the Activity [5] was 48.3% and the Emax [24] was 22.5%. The inhibition [6] was 73%.

With `COc1cc(N)c(Cl)cc1/C(CCC1CCN(CC2CCCCC2)CC1)=N/O` the Ki [7] was 193 nM.
